Experimental data reported in ChEMBL document CHEMBL1139365, “Inhibition of MDR1 activity in vitro by a novel class of diltiazem analogues: toward new candidates” (J Med Chem, 2009).
The source made the active and inactive calls. No cut-off for these calls is given here.

Tested on: A2780 ADR
Assay: Reversal of P-gp 170-mediated multidrug resistance in human A2780/DX3 cells assessed as reduction in doxorubicin IC50 at IC0 pretreated for 6 hrs before doxorubicin administration measured after 3 days by MTT assay
Type: cell-based
Parameters: scale not given: the % may be the effect or the level left
Details: not given
In short: (§1)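 A2780/DX3 cells went into medium holding the modulator at its MTT-derived 0% or 5% growth-inhibition concentration. Doxorubicin (30–0.048 μM serial dilutions, modulator kept constant) was added 6 h later. MTT (2 mg/mL) was added after 3 days for 4 h at 37 °C, formazan dissolved in DMSO, A540 read. IC50 came from dose–response curves, repeated 4–6 times. % reduction is versus doxorubicin alone in the same experiment. Kruskal–Wallis/Mann–Whitney tests.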

SMILES | Activity [%]
CCCCOC1(c2ccc(Br)cc2)SC=C(C)n2c1noc2=O (stereo not drawn) | 3
CC1=CSC(O)(c2cccc(C(F)(F)F)c2)c2noc(=O)n21 (stereo not drawn) | -22
COc1ccc([C@@H]2Sc3ccccc3N(CCN(C)C)C(=O)[C@@H]2OC(C)=O)cc1 [DILTIAZEM] | -72
CCOC1(c2ccc(Br)cc2)SC=C(C)n2c1noc2=O (stereo not drawn) | 6
CC1=CSC(O)(c2cccc([N+](=O)[O-])c2)c2noc(=O)n21 (stereo not drawn) | -21
O=c1onc2n1C=CSC2(O)c1ccccc1 (stereo not drawn) | -36

Tested on: not listed separately
Assay: Down regulation of P-gp 170 expression in human A2780/DX3 cells after 72 hrs by flow cytometry
Type: functional, cell-based
Details: not given
In short: (§2)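 Cells exposed 72 h to compound at concentrations giving 5% or 0% growth inhibition. Then washed in PBS/2% FCS; 2.5 × 10^5 cells stained at 4 °C with anti-Pgp MM4.17 monoclonal, then FITC goat anti-mouse IgG, and analysed by flow cytometry.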

SMILES | Activity
COc1ccc([C@@H]2Sc3ccccc3N(CCN(C)C)C(=O)[C@@H]2OC(C)=O)cc1 [DILTIAZEM] | inactive
O=c1onc2n1C=CSC2(O)c1ccccc1 (stereo not drawn) | inactive

Tested on: A2780
Assay: Antiproliferative activity against human A2780 cells at 5.3 uM after 3 days by MTT assay
Type: functional
Details: A2780, 72 h

SMILES | inhibition at 5.3 µM [%]
CC1=CSC(O)(c2cccc(C(F)(F)F)c2)c2noc(=O)n21 (stereo not drawn) | 0

Tested on: A2780
Assay: Antiproliferative activity against human A2780 cells at 13.1 uM after 3 days by MTT assay
Type: functional
Details: A2780, 72 h

SMILES | inhibition at 13.1 µM [%]
COC1(c2ccc(Cl)cc2)SC=C(C)n2c1noc2=O (stereo not drawn) | 0

Tested on: not listed separately
Assay: Antiproliferative activity against human A2780/DX3 cells at 3.7 uM after 3 days by MTT assay
Type: functional
Details: A2780/DX3, 72 h

SMILES | inhibition at 3.7 µM [%]
CC1=CSC(O)(c2cccc([N+](=O)[O-])c2)c2noc(=O)n21 (stereo not drawn) | 0

Tested on: A2780
Assay: Antiproliferative activity against human A2780 cells at 3.1 uM after 3 days by MTT assay
Type: functional
Details: A2780, 72 h

SMILES | inhibition at 3.1 µM [%]
CC1=CSC(O)(c2cccc([N+](=O)[O-])c2)c2noc(=O)n21 (stereo not drawn) | 0

Tested on: A2780
Assay: Antiproliferative activity against human A2780 cells after 3 days by MTT assay
Type: functional, cell-based
Details: not given
In short: (§3)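 Cells plated 6–8 h in 96-well plates. Compound alone, in duplicate at ≥5 concentrations (3-fold serial dilutions, top 100 μM), with final DMSO […] after predilution in FCS. After 3 days, MTT 4 h at 37 °C, formazan dissolved in DMSO, A540. IC50 taken from single dose–response curves; 3–4 experiments. A2780/DX3 kept doxorubicin-free 2–3 days beforehand.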

SMILES | IC5 [µM]
CCCCOC1(c2ccc(Br)cc2)SC=C(C)n2c1noc2=O (stereo not drawn) | 7.7
CC1=CSC(O)(c2cccc(C(F)(F)F)c2)c2noc(=O)n21 (stereo not drawn) | 18.3
COc1ccc([C@@H]2Sc3ccccc3N(CCN(C)C)C(=O)[C@@H]2OC(C)=O)cc1 [DILTIAZEM] | 2.8
CCOC1(c2ccc(Br)cc2)SC=C(C)n2c1noc2=O (stereo not drawn) | 3.3
CC1=CSC(O)(c2cccc([N+](=O)[O-])c2)c2noc(=O)n21 (stereo not drawn) | 3.95
COC1(c2ccc(Cl)cc2)SC=C(C)n2c1noc2=O (stereo not drawn) | 28.4
O=c1onc2n1C=CSC2(O)c1ccccc1 (stereo not drawn) | 4.4

Same assay, conditions: Homo sapiens, A2780, 72 h

SMILES | IC50 [µM]
CCCCOC1(c2ccc(Br)cc2)SC=C(C)n2c1noc2=O (stereo not drawn) | 82
CC1=CSC(O)(c2cccc(C(F)(F)F)c2)c2noc(=O)n21 (stereo not drawn) | 60
COc1ccc([C@@H]2Sc3ccccc3N(CCN(C)C)C(=O)[C@@H]2OC(C)=O)cc1 [DILTIAZEM] | 163
CCOC1(c2ccc(Br)cc2)SC=C(C)n2c1noc2=O (stereo not drawn) | > 100
CC1=CSC(O)(c2cccc([N+](=O)[O-])c2)c2noc(=O)n21 (stereo not drawn) | 159
COC1(c2ccc(Cl)cc2)SC=C(C)n2c1noc2=O (stereo not drawn) | 166
O=c1onc2n1C=CSC2(O)c1ccccc1 (stereo not drawn) | > 100

Tested on: A2780
Assay: Antiproliferative activity against human A2780 cells at 1.5 uM after 3 days by MTT assay
Type: functional
Details: A2780, 72 h

SMILES | inhibition at 1.5 µM [%]
CCOC1(c2ccc(Br)cc2)SC=C(C)n2c1noc2=O (stereo not drawn) | 0

Tested on: A2780 ADR
Assay: Reversal of P-gp 170-mediated multidrug resistance in human A2780/DX3 cells assessed as increase in intracellular doxorubicin accumulation at 5 times IC5 pretreated for 2 hrs before doxorubicin administration measured after 2 hrs by flow cytometry
Type: cell-based
Details: not given
In short: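 A2780/DX3 cells (kept in 0.1 μM doxorubicin, drug withdrawn 2–3 days before use) seeded in flasks, grown 24 h to 75–85% confluence. Modulator given at five times the 5%-growth-inhibition concentration for 2 h, then 10 μM doxorubicin for 2 h more. Cells trypsinized, fixed in 3.7% paraformaldehyde/2% sucrose in PBS. Flow cytometry, 488 nm excitation, 575 nm bandpass. Read-out is MFI, with % increase taken from the MFI ratio to doxorubicin alone.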

SMILES | Activity
CCCCOC1(c2ccc(Br)cc2)SC=C(C)n2c1noc2=O (stereo not drawn) | < 48%
CC1=CSC(O)(c2cccc(C(F)(F)F)c2)c2noc(=O)n21 (stereo not drawn) | < 48%
COc1ccc([C@@H]2Sc3ccccc3N(CCN(C)C)C(=O)[C@@H]2OC(C)=O)cc1 [DILTIAZEM] | 699%
CCOC1(c2ccc(Br)cc2)SC=C(C)n2c1noc2=O (stereo not drawn) | < 48%
CC1=CSC(O)(c2cccc([N+](=O)[O-])c2)c2noc(=O)n21 (stereo not drawn) | < 48%
COC1(c2ccc(Cl)cc2)SC=C(C)n2c1noc2=O (stereo not drawn) | < 48%
O=c1onc2n1C=CSC2(O)c1ccccc1 (stereo not drawn) | inactive

Tested on: A2780 ADR
Assay: Reversal of P-gp 170-mediated multidrug resistance in human A2780/DX3 cells assessed as reduction in doxorubicin IC50 at IC5 pretreated for 6 hrs before doxorubicin administration measured after 3 days by MTT assay
Type: cell-based
Parameters: scale not given: the % may be the effect or the level left
Details: not given
In short: as §1

SMILES | Activity [%]
CCCCOC1(c2ccc(Br)cc2)SC=C(C)n2c1noc2=O (stereo not drawn) | 3
CC1=CSC(O)(c2cccc(C(F)(F)F)c2)c2noc(=O)n21 (stereo not drawn) | -4
COc1ccc([C@@H]2Sc3ccccc3N(CCN(C)C)C(=O)[C@@H]2OC(C)=O)cc1 [DILTIAZEM] | -84
CCOC1(c2ccc(Br)cc2)SC=C(C)n2c1noc2=O (stereo not drawn) | -8
CC1=CSC(O)(c2cccc([N+](=O)[O-])c2)c2noc(=O)n21 (stereo not drawn) | 10
O=c1onc2n1C=CSC2(O)c1ccccc1 (stereo not drawn) | -18

Tested on: A2780
Assay: Antiproliferative activity against human A2780 cells at 1.2 uM after 3 days by MTT assay
Type: functional
Details: A2780, 72 h

SMILES | inhibition at 1.2 µM [%]
CCCCOC1(c2ccc(Br)cc2)SC=C(C)n2c1noc2=O (stereo not drawn) | 0

Tested on: A2780
Assay: Antiproliferative activity against human A2780 cells at 0.6 uM after 3 days by MTT assay
Type: functional
Details: A2780, 72 h

SMILES | inhibition at 0.6 µM [%]
O=c1onc2n1C=CSC2(O)c1ccccc1 (stereo not drawn) | 0

Tested on: not listed separately
Assay: Antiproliferative activity against human A2780/DX3 cells at 1.0 uM after 3 days by MTT assay
Type: functional
Details: A2780/DX3, 72 h

SMILES | inhibition at 1 µM [%]
CCCCOC1(c2ccc(Br)cc2)SC=C(C)n2c1noc2=O (stereo not drawn) | 0
CCOC1(c2ccc(Br)cc2)SC=C(C)n2c1noc2=O (stereo not drawn) | 0

Tested on: not listed separately
Assay: Antiproliferative activity against human A2780/DX3 cells at 1.2 uM after 3 days by MTT assay
Type: functional
Details: A2780/DX3, 72 h

SMILES | inhibition at 1.2 µM [%]
O=c1onc2n1C=CSC2(O)c1ccccc1 (stereo not drawn) | 0

Tested on: A2780 ADR
Assay: Reversal of P-gp 170-mediated multidrug resistance in human A2780/DX3 cells assessed as increase in intracellular doxorubicin accumulation at 5 times IC5 pretreated for 2 hrs before doxorubicin administration measured after 2 hrs by epifluorescent microscopic analysis
Type: cell-based
Details: not given
In short: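 A2780/DX3 cells on chamber slides at 75–85% confluence, pretreated 2 h with compound at five times the concentration giving 5% growth inhibition. Doxorubicin 10 μM then added for 2 h. Cells washed in cold PBS, fixed in 3.7% paraformaldehyde/2% sucrose, mounted and imaged by epifluorescence at 20X. Untreated and compound-only controls included.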

SMILES | Activity
O=c1onc2n1C=CSC2(O)c1ccccc1 (stereo not drawn) | inactive

Tested on: A2780
Assay: Antiproliferative activity against human A2780 cells at 1.3 uM after 3 days by MTT assay
Type: functional
Details: A2780, 72 h

SMILES | inhibition at 1.3 µM [%]
COc1ccc([C@@H]2Sc3ccccc3N(CCN(C)C)C(=O)[C@@H]2OC(C)=O)cc1 [DILTIAZEM] | 0

Tested on: A2780
Assay: Down regulation of P-gp 170 expression in human A2780 cells after 72 hrs by flow cytometry
Type: functional, cell-based
Details: not given
In short: as §2

SMILES | Activity
COc1ccc([C@@H]2Sc3ccccc3N(CCN(C)C)C(=O)[C@@H]2OC(C)=O)cc1 [DILTIAZEM] | inactive
O=c1onc2n1C=CSC2(O)c1ccccc1 (stereo not drawn) | inactive

Tested on: not listed separately
Assay: Blockade of L-type calcium channel
Details: not given

SMILES | EC50 [nM]
COc1ccc([C@@H]2Sc3ccccc3N(CCN(C)C)C(=O)[C@@H]2OC(C)=O)cc1 [DILTIAZEM] | 790
CCOC1(c2ccc(Br)cc2)SC=C(C)n2c1noc2=O (stereo not drawn) | 40

Tested on: not listed separately
Assay: Antiproliferative activity against human A2780/DX3 cells at 2.2 uM after 3 days by MTT assay
Type: functional
Details: A2780/DX3, 72 h

SMILES | inhibition at 2.2 µM [%]
COc1ccc([C@@H]2Sc3ccccc3N(CCN(C)C)C(=O)[C@@H]2OC(C)=O)cc1 [DILTIAZEM] | 0

Tested on: not listed separately
Assay: Antiproliferative activity against human A2780/DX3 cells at 1.9 uM after 3 days by MTT assay
Type: functional
Details: A2780/DX3, 72 h

SMILES | inhibition at 1.9 µM [%]
CC1=CSC(O)(c2cccc(C(F)(F)F)c2)c2noc(=O)n21 (stereo not drawn) | 0

Tested on: not listed separately
Assay: Antiproliferative activity against human A2780/DX3 cells at 3.0 uM after 3 days by MTT assay
Type: functional
Details: A2780/DX3, 72 h

SMILES | inhibition at 3 µM [%]
COC1(c2ccc(Cl)cc2)SC=C(C)n2c1noc2=O (stereo not drawn) | 0

Tested on: not listed separately
Assay: Antiproliferative activity against human A2780/DX3 cells after 3 days by MTT assay
Type: functional, cell-based
Details: not given
In short: as §3

SMILES | IC5 [µM]
CCCCOC1(c2ccc(Br)cc2)SC=C(C)n2c1noc2=O (stereo not drawn) | 3.2
CC1=CSC(O)(c2cccc(C(F)(F)F)c2)c2noc(=O)n21 (stereo not drawn) | 12.6
COc1ccc([C@@H]2Sc3ccccc3N(CCN(C)C)C(=O)[C@@H]2OC(C)=O)cc1 [DILTIAZEM] | 20.6
CCOC1(c2ccc(Br)cc2)SC=C(C)n2c1noc2=O (stereo not drawn) | 7.8
CC1=CSC(O)(c2cccc([N+](=O)[O-])c2)c2noc(=O)n21 (stereo not drawn) | 15.9
COC1(c2ccc(Cl)cc2)SC=C(C)n2c1noc2=O (stereo not drawn) | 11.7
O=c1onc2n1C=CSC2(O)c1ccccc1 (stereo not drawn) | 32.1

Same assay, conditions: Homo sapiens, A2780/DX3, 72 h

SMILES | IC50 [µM]
CCCCOC1(c2ccc(Br)cc2)SC=C(C)n2c1noc2=O (stereo not drawn) | 78
CC1=CSC(O)(c2cccc(C(F)(F)F)c2)c2noc(=O)n21 (stereo not drawn) | 71
COc1ccc([C@@H]2Sc3ccccc3N(CCN(C)C)C(=O)[C@@H]2OC(C)=O)cc1 [DILTIAZEM] | > 100
CCOC1(c2ccc(Br)cc2)SC=C(C)n2c1noc2=O (stereo not drawn) | > 100
CC1=CSC(O)(c2cccc([N+](=O)[O-])c2)c2noc(=O)n21 (stereo not drawn) | 129
COC1(c2ccc(Cl)cc2)SC=C(C)n2c1noc2=O (stereo not drawn) | 113
O=c1onc2n1C=CSC2(O)c1ccccc1 (stereo not drawn) | > 100
